# M1 antagonist = antagonists of rat M1 muscarinic receptor. P08482. CHO-M1 cells, Fluo-4 calcium, ACh EC80 antagonist mode; stronger effect = lower value. B-score at 10 µM. actives 3.4% (n = 64,000). AID 628;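 active means calcium fluorescence response, raw or row-and-column corrected B-score, differing from the plate sample mean either way at a set confidence level, mostly lower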
# mHtt clearance = compounds clearing mutant huntingtin protein; HeLa Exon1htt(103Q)mCFP, aggregate imaging; zero = plate's median compound well; inhibition, % at 1.5 µM; actives 0.42% (n = 47,000);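 active means inhibition of aggregate fluorescence above about 70%, also judged a hit by eye on the cell image, limit read from the data, passing the limit was not always enough; inconclusive means no rule stated for this call; inactive means not judged a hit on image review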;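 further: cells exposed to compound for three days before fixation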
# M1 agonist = activates the M1 muscarinic receptor; B-score at 10 µM; AID 626; actives 3% (n = 64,000); CHO-M1 cells, Fluo-4 calcium fluorescence, agonist mode; stronger effect = higher value;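 active means fluorescence rise, raw or as B-score row- and column-corrected plate score, outside the 99.7% band of its plate's samples, either direction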
# AP complement = alternative pathway complement inhibition, orthogonal assay. actives 0.08% (n = 62,000). inhibition, % at 5 µM. AID 1235. Human serum alternative complement pathway, LPS-coated ELISA, C3 deposition; tested in compound mixtures;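 active means inhibition above 30% in each of the two pooled mixtures holding the compound, so the lower value exceeds 30%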;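 further: 0% = serum in Mg-EGTA without compound and 100% = EDTA serum blank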
#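 Test system: human serum complement alternative pathway, C3 deposition onto LPS / Medium: Mg2+-EGTA GVB++ buffer containing human serum at 1:15 dilution / Probe or stimulus: Plate-bound LPS / Times: 1 h at 37 °C / Signal: ELISA with HRP anti-human C3 antibody, TMB substrate, absorbance 450 nm / Measure: percent inhibition / Repeats: two pool placements per compound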
# D1 allo mod = allosterically modulates the human D1 dopamine receptor | P21728 | HEK293 D1, CRE-luciferase, dopamine EC30 potentiation; actives deviate in either direction | B-score at 10 µM | actives 5.9% (n = 58,000);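 active means luminescence count or its row- and column-corrected plate score outside the 99.7% band of the plate's sample wells, on either side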
# M1 agonist conf = confirmation of rat M1 muscarinic receptor agonists; actives 19% (n = 1,700); AID 1488; shares compounds with M1 agonist; fluorescence change (max-min) at 10 µM; CHO-M1 cells, Fluo-4 calcium fluorescence, agonist mode; actives lie on both sides;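 active means fluorescence change differs from the solvent-only DMSO control mean at a set confidence level in both duplicate runs; inconclusive means differs from solvent-only control mean in just one of two runs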;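 further: an EC20 dose of acetylcholine follows compound addition during the same imaging run; raw fluorescence intensity difference in instrument units with no normalization to controls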
# M4 agonist ctr = rat M4 muscarinic agonism, M1 counter-screen; shares compounds with M1 agonist; actives 9% (n = 1,700); fluorescence change (max-min) at 10 µM; CHO M4/Gqi5 cells, Fluo-4 calcium fluorescence, agonist mode; actives lie on both sides;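 active means fluorescence change differing from the plate's solvent-only control wells at 99.7% confidence in both duplicates, whether higher or lower; inconclusive means differs from solvent controls in only one of two duplicates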
# Target sequence (P08485 whole entry, looked up): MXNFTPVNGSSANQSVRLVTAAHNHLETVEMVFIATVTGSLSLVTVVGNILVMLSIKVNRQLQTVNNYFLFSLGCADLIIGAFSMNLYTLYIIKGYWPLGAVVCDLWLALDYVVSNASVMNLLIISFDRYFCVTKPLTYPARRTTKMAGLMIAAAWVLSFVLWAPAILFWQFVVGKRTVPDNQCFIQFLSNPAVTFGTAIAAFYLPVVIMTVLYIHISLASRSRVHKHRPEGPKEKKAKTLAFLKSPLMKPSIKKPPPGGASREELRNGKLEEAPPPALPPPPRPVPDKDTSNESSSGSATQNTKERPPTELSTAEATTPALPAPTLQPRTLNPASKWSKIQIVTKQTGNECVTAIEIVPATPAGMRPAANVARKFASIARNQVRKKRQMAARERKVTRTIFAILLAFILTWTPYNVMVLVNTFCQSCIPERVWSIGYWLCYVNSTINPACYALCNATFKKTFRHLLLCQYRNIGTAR
# Starred values were filed as active, the others as inactive; u = inconclusive; x = not tested or not shown. In the library only some 9% were active in any assay of this set; here they are far more common.
SMILES,M1 antagonist,mHtt clearance,M1 agonist,AP complement,D1 allo mod,M1 agonist conf,M4 agonist ctr
CCN(CC(=O)NC(=O)NCc1ccco1)Cc1nc2ccccc2c(=O)[nH]1,0.0673,-7.8,0.0129,3.3,0.299,x,x
O=C(O)c1ccccc1C1=Nc2ccc(O)cc2Oc2cc(O)ccc21,0.376,18.8,31.6*,-23.2,-0.748,418*,403*
Cc1ccc(C)c(N2CCN(C(=O)CCCOc3cc(=O)n(C)c4ccccc34)CC2)c1,-0.933,-21.1,5.85*,14.1,-1.88,-18,-23.3
O=C(CCCCCn1c(SCc2ccncc2)nc2ccccc2c1=O)NCc1ccco1,0.274,-45.3,1.41,4.1,4.28,x,x
C=CCn1nnc2sc3c(c2c1=O)CCC(C)C3 (centres undefined),x,x,x,6.4,x,x,x
CCCCNc1cc(C)nc(NCc2ccccc2)n1,-3.25*,46.0,6.43*,14.0,-4.36,-10.4,-21.7
COc1ccc(NC2=NC3(CCCCC3)N=C(N)N2)cc1,-0.0225,x,0.366,12.2,-1.78,x,x
Cc1nc2ccccc2n2c(O)c(CC(=O)O)cc12,-0.00134,x,269*,11.2,-0.0126,1125*,1088*
CC(C)Oc1cccc(-c2cc(C(=O)N3CCN(S(C)(=O)=O)CC3)c3ccccc3n2)c1,0.0902,7.3,3.65*,-10.5,0.691,u,-49.9
Cn1c(NC(=O)c2cc(Cl)ccc2Cl)cc(=O)n(C)c1=O,-0.0194,65.6,-0.888,3.8,0.456,x,x
O=C(CN1CCOCC1)Nc1scc(-c2ccccc2)c1C(=O)N1CCOCC1,-0.503,3.0,3.35*,4.5,0.917,u,-34.2
COc1ccc(-c2cc(C(=O)N3CCOCC3)c3cc(C)ccc3n2)cc1,-0.329,-1.4,4.07*,13.1,-1.52,-9,-33.2
CCCn1c(=O)c2ccccc2n2c(SCc3nnc(-c4ccccc4Br)o3)nnc12,1.28,x,0.436,12.3,0.256,x,x
COc1cccc(C(=O)Nc2cnc(NC(=O)c3ccco3)cc2C)c1,-0.0748,8.2,-0.0153,-1.3,-0.289,x,x
CCCSc1nnc(NC(=O)Nc2ccc(F)cc2)s1,-0.877,x,3.38*,23.2,x,-7.23,-14.2
N#CC(C(=O)NCCc1ccccc1)c1nc2ccccc2nc1N1CCCCC1 (centres undefined),-0.232,x,16.8*,21.1,-0.752,63.2*,121
O=C(O)c1cc(O)c2c(c1)C(=O)c1cccc(O)c1C2=O,-0.0907,x,67.5*,20.6,1.5,189*,u
Cn1c(=O)n(C)c2cc(NC(=O)CSc3nnc(-c4ccccc4O)n3-c3ccccc3)ccc21,-1.07,x,-0.382,-0.3,-1.98,x,x
CCOc1ccc(S(=O)(=O)N(C)CCO)cc1-c1nc2c(C(C)(C)C)nn(C)c2c(=O)[nH]1,-1.76,18.8,5.63*,x,x,-13.2,-33.1
CC(C)C(O)P(=O)(OCc1ccccc1)c1ccc(N(C)C)cc1 (centres undefined),-1.67,7.8,-0.71,20.7,0.495,x,x
O=C(CN1CCOCC1)NCCNC(=O)CN1CCOCC1,1.03,61.1,4.16*,29.9,-0.679,u,u
COc1ccccc1N1CCN(c2ncnc3c2oc2ccccc23)CC1,-1.1,0.5,3.87*,33.2*,-0.163,-29.4*,-62.2
O=C1CC(=O)N(c2ccccc2)c2ccccc21,-0.931,34.9,-0.83,16.7,-0.387,x,x
Cn1nc(-c2ccccc2)c2nc3ccccc3nc21,4.53*,17.3,133*,-4.4,2.31,x,x
COc1ccc(NC(=O)CSc2nc(-c3ccncc3)nn2CC(=O)N2CCCC2)cc1,-1.14,x,-1.78,-0.1,x,x,x
SMILES,M1 antagonist,mHtt clearance,M1 agonist,AP complement,D1 allo mod,M1 agonist conf,M4 agonist ctr
COCCn1nnnc1C(c1ccc(O)c(OC)c1)N1CCc2ccccc2C1 (centres undefined),0.00355,x,4*,9.2,0.65,-10.5,-28.2
CCN(CC)Cc1cc(C(C)=O)ccc1OCC(C)C,-0.322,-0.4,-0.379,x,x,x,x
COc1ccc(-c2nnc3n2N=C(c2cccc(Br)c2)CS3)cc1OC,1.32,x,0.0452,9.0,1.25,x,x
Cc1ccccc1-n1c(SC/C(O)=C(\C#N)c2nc3ccccc3[nH]2)nnc1-c1ccncc1,-0.0468,x,3.88*,6.2,0.762,4.59,-4.58
CN1CCN(c2ccc(NC(=O)c3ccccc3Br)cc2)CC1,-0.133,x,0.313,22.4,-4.56*,x,x
CCOC(=O)c1c(N)n(CCOC(=O)c2cccs2)c2nc3ccccc3nc12,-1.03,-20.8,9.76*,12.0,0.776,-2.54,-36.5
CCOC(=O)N1CCN(c2nc3ccccc3nc2C(C#N)C(=O)NCCc2ccccc2)CC1 (centres undefined),-0.621,17.4,21.6*,4.7,-0.0349,u,81.2
CCCOc1ccc(N2CC(C(=O)NC(C)C)CC2=O)cc1 (centres undefined),-0.0696,56.2,-0.687,4.6,1.51,x,x
CCOC(=O)C1CCCN(c2c(NCCN3CCCCC3C)c(=O)c2=O)C1 (centres undefined),x,-42.1,x,x,x,x,x
CC#CCCCC(=O)Nc1ccc(C(=O)O)cc1,-0.922,-68.8,-1.38,3.7,-3.09*,x,x
Cc1ccc(-c2nn(C)c(=O)c3ccccc23)cc1CNC(=O)c1ccco1,-1.22,16.8,1.26,10.7,x,x,x
CCCc1nc(SCc2cccnc2)c2c(=O)n(C)c(=O)n(C)c2n1,-1.02*,-4.0,2.58*,16.2,x,-24.7*,-81.1*
O=C(CN1c2cccc3cccc(c23)S1(=O)=O)NCc1ccc2c(c1)OCO2,-3.96*,18.9,21.1*,-5.6,5.28*,47.5,-18.3
CC(C)c1nc(SCC(=O)N2CCOCC2)c2c(=O)n(C)c(=O)n(C)c2n1,-0.0302,9.8,8.34*,3.1,-0.0718,-23.3,-31.6
CCC(=O)N1CCN(c2ccc(NC(=O)c3cc4ccccc4o3)cc2Cl)CC1,-1.87*,x,4.55*,10.1,-3.9*,-18.7,-35.2
COc1cccc(C(C(=O)NCc2ccco2)N(C(=O)Cn2nnc3ccccc32)C2CC2)c1OC (centres undefined),1.17,x,-0.183,-1.1,-0.37,x,x
COc1cccc(C(=O)Nc2cccc(NC(C)=O)c2)c1,1.17,-27.3,0.489,-14.5,0.194,x,x
NC12CC3CC(C1)CC(CO)(C3)O2,-0.11,x,0.744,7.8,-0.0205,x,x
Cc1nc2sccn2c1-c1csc(NCc2ccccc2)n1,-1.6,10.9,8.32*,3.1,-1.66,-10.3,u
c1coc(-c2nnc3sc(Cc4cccs4)nn23)c1,0.0416,-5.0,-0.0193,x,x,x,x
